Test results from ChEMBL document CHEMBL4251545, “Design and synthesis of cenocladamide analogues and their evaluation against breast cancer cell lines” (Medchemcomm, 2017).
Activity calls are given as the source filed them. The rule behind the calls is not given here.

Assays:
MDA-MB-231 [1] = experiment: Antiproliferative activity against human MDA-MB-231 cells at 20 uM after 3 days by DAPI staining-based fluorescence microscopic method relative to control; format: functional
Summary of the method: (§1)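 Controls were 0.5% DMSO (negative) and 1 μM doxorubicin (positive). Cells were fixed in 3.7% formaldehyde, stained with 0.4 μg mL–1 DAPI, and nuclei counted by automated fluorescence microscopy. Proliferation % and cell-loss % were calculated against a 24 h cell count and the DMSO 72 h count.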

MDA-MB-231 [2] = experiment: Cytotoxicity against human MDA-MB-231 cells at 20 uM after 3 days by DAPI staining-based fluorescence microscopic method relative to control; format: functional
MDA-MB-231 [3] = experiment: Antiproliferative activity against human MDA-MB-231 cells after 3 days by DAPI staining-based fluorescence microscopic method; format: functional, cell-based; details: MDA-MB-231, 72 h
Summary of the method: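 Fixed in 3.7% formaldehyde, nuclei stained with 0.4 μg mL–1 DAPI, counted by automated fluorescence microscopy. Proliferation normalised to 0.5% DMSO and to 24 h cell count; IC50 from dose response.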

SK-BR-3 = experiment: Cytotoxicity against human SKBR3 cells at 20 uM after 3 days by DAPI staining-based fluorescence microscopic method relative to control; format: functional
Hs-578T [4] = experiment: Cytotoxicity against human Hs 578T cells at 20 uM after 3 days by DAPI staining-based fluorescence microscopic method relative to control; format: functional
HCC38 [5] = experiment: Cytotoxicity against human HCC38 cells at 20 uM after 3 days by DAPI staining-based fluorescence microscopic method relative to control; format: functional
MDA-MB-468 [6] = experiment: Cytotoxicity against human MDA-MB-468 cells at 20 uM after 3 days by DAPI staining-based fluorescence microscopic method relative to control; format: functional
BT-549 [7] = experiment: Cytotoxicity against human BT549 cells at 20 uM after 3 days by DAPI staining-based fluorescence microscopic method relative to control; format: functional
T47D [8] = experiment: Cytotoxicity against human T47D cells at 20 uM after 3 days by DAPI staining-based fluorescence microscopic method relative to control; format: functional
MCF7 [9] = experiment: Cytotoxicity against human MCF7 cells at 20 uM after 3 days by DAPI staining-based fluorescence microscopic method relative to control; format: functional
MDA-MB-231 [10] = experiment: Induction of nuclear morphological changes in human MDA-MB-231 cells assessed as nuclear fragmentation by Hoechst 33342 staining-based fluorescence microscopic method; format: functional, cell-based
Summary of the method: (§2)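 Stained 60 min with 1 μg mL–1 Hoechst 33342 and 300 nM MitoTracker Deep Red in RPMI/10% FBS, then imaged by automated fluorescence microscopy. Mitochondrial mass taken as mean cytoplasmic MitoTracker intensity. Nuclear fragmentation index from an apoptosis image-analysis module.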

MDA-MB-231 [11] = experiment: Cytotoxicity against human MDA-MB-231 cells by MitoTracker Deep Red staining-based fluorescence microscopic method; format: functional, cell-based; summary of the method: as §2
MDA-MB-231 [12] = experiment: Induction of necrosis in human MDA-MB-231 cells at 40 uM after 24 hrs by acridine orange/ethidium bromide staining-based flow cytometric method; format: functional, cell-based
MDA-MB-231 [13] = experiment: Cell cycle arrest in human MDA-MB-231 cells assessed as accumulation at S phase at 25 uM after 72 hrs by EdU incorporation-based fluorescence microscopic method; format: functional
Summary of the method: (§3)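 Cells exposed 72 h to 0.2–25 μM, then pulsed 30 min with 30 μM EdU. Fixed in 3.7% paraformaldehyde, permeabilised with 0.1% Triton X100. EdU click-labelled with AF488. Blocked in 3% BSA, then anti-pHH3 (S10) 1:250 and AF647 secondary with Hoechst. S and M phases scored by automated imaging cell-cycle module.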

MDA-MB-231 [14] = experiment: Cell cycle arrest in human MDA-MB-231 cells assessed as accumulation at M phase at 25 uM after 72 hrs by pHH3 detection-based fluorescence microscopic method; format: functional; summary of the method: as §3
MDA-MB-231 [15] = experiment: Induction of reactive oxygen species generation in human MDA-MB-231 cells at 6 uM after 3 hrs by H2DCFDA dye-based fluorescence microscopic method relative to control; format: functional
Summary of the method: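 Exposed 3 or 24 h to 6 μM, with or without 3 mM N-acetyl-L-cysteine. Cells then loaded with 10 μM H2DCFDA for 30 min at 37 °C, washed with PBS, and fluorescence intensity read by automated fluorescence microscopy.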

Hs-578T [16] = experiment: Cytotoxicity against human Hs 578T cells at 0.5 uM after 3 days by DAPI staining-based fluorescence microscopic method relative to control; format: functional; details: in the assay text read “at 1 uM” for “at 0.5 uM”; summary of the method: as §1
HCC38 [17] = experiment: Cytotoxicity against human HCC38 cells at 0.5 uM after 3 days by DAPI staining-based fluorescence microscopic method relative to control; format: functional; details: in the assay text read “at 1 uM” for “at 0.5 uM”; summary of the method: as §1
MDA-MB-468 [18] = experiment: Cytotoxicity against human MDA-MB-468 cells at 0.5 uM after 3 days by DAPI staining-based fluorescence microscopic method relative to control; format: functional; details: in the assay text read “at 1 uM” for “at 0.5 uM”; summary of the method: as §1
BT-549 [19] = experiment: Cytotoxicity against human BT549 cells at 0.5 uM after 3 days by DAPI staining-based fluorescence microscopic method relative to control; format: functional; details: in the assay text read “at 1 uM” for “at 0.5 uM”; summary of the method: as §1
T47D [20] = experiment: Cytotoxicity against human T47D cells at 0.5 uM after 3 days by DAPI staining-based fluorescence microscopic method relative to control; format: functional; details: in the assay text read “at 1 uM” for “at 0.5 uM”; summary of the method: as §1
MCF7 [21] = experiment: Cytotoxicity against human MCF7 cells at 0.5 uM after 3 days by DAPI staining-based fluorescence microscopic method relative to control; format: functional; details: in the assay text read “at 1 uM” for “at 0.5 uM”; summary of the method: as §1
HMEC = experiment: Cytotoxicity against immortalized HMEC at 0.5 uM after 3 days by DAPI staining-based fluorescence microscopic method relative to control; format: cell-based; details: human, 72 h, 1 µM, in the assay text read “at 1 uM” for “at 0.5 uM”; summary of the method: as §1
MDA-MB-231 [22] = experiment: Cytotoxicity against human MDA-MB-231 cells at 0.5 uM after 3 days by DAPI staining-based fluorescence microscopic method relative to control; format: functional; details: in the assay text read “at 1 uM” for “at 0.5 uM”; summary of the method: as §1
MDA-MB-231 [23] = experiment: Induction of reactive oxygen species generation in human MDA-MB-231 cells at 20 uM after 24 hrs by H2DCFDA dye-based fluorescence microscopic method; format: functional, cell-based
Summary of the method: (§4)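 MDA-MB-231 cells were exposed for 3 or 24 h, with or without 3 mM N-acetyl-L-cysteine. Intracellular ROS was probed with 10 μM H2DCFDA for 30 min at 37 °C. After a PBS wash, fluorescence intensity was quantified by automated fluorescence microscopy. Cells were grown at 37 °C, 5% CO2.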

MDA-MB-231 [24] = experiment: Induction of reactive oxygen species generation in human MDA-MB-231 cells at 6 uM after 24 hrs by H2DCFDA dye-based fluorescence microscopic method; format: functional, cell-based; details: 20 uM, in the assay text read “at 20 uM” for “at 6 uM”; summary of the method: as §4
MDA-MB-231 [25] = experiment: Induction of reactive oxygen species generation in human MDA-MB-231 cells at 6 uM after 3 hrs in presence of N-acetyl-L-cysteine by H2DCFDA dye-based fluorescence microscopic method; format: functional, cell-based; details: 20 uM, in the assay text read “at 20 uM” for “at 6 uM”; summary of the method: as §4

With `O=C1C=CN(C(=O)/C=C/c2ccccc2)CC1` the Activity (MDA-MB-231 [1]) was 50%.

`COc1cc(/C=C/C(=O)N2C=CC(=O)CC2)cc(OC)c1OC` showed an Activity (MDA-MB-231 [1]) of 50%.

`COc1cc(/C=C/C(=O)N2CCC(=O)CC2)cc(OC)c1O` was tested, and the Activity (MDA-MB-231 [2]) was 60%, the IC50 (MDA-MB-231 [3]) was 6.6 µM and the Activity (SK-BR-3) was “>=15 - 80%”. The Activity (Hs-578T [4]) was “>=15 - 80%”, the Activity (HCC38 [5]) was “>=15 - 80%” and the Activity (MDA-MB-468 [6]) was “>=15 - 80%”. The Activity (BT-549 [7]) was “>=15 - 80%”, the Activity (T47D [8]) was “>=15 - 80%” and the Activity (MCF7 [9]) was “>=15 - 80%”. For the same compound, the Activity (MDA-MB-231 [10]) was “Active”, the Activity (MDA-MB-231 [11]) was “Active” and the Activity (MDA-MB-231 [12]) was “Active”. For the same compound, the Activity (MDA-MB-231 [13]) was “inactive”, the Activity (MDA-MB-231 [14]) was “inactive” and the Activity (MDA-MB-231 [15]) was 20%.

For `COc1cccc2c1C(=O)c1c(O)c3c(c(O)c1C2=O)C[C@@](O)(C(=O)CO)C[C@@H]3O[C@H]1C[C@H](N)[C@H](O)[C@H](C)O1` [DOXORUBICIN], the Activity (Hs-578T [16]) was 0.2 - 50%, the Activity (HCC38 [17]) was 0.2 - 50% and the Activity (MDA-MB-468 [18]) was 0.2 - 50%. The Activity (BT-549 [19]) was 0.2 - 50%, the Activity (T47D [20]) was 0.2 - 50% and the Activity (MCF7 [21]) was 0.2 - 50%. The Activity (HMEC) was 23.9% and the Activity (MDA-MB-231 [22]) was 0.2 - 50%.

In the case of `COc1cc(/C=C/C(=O)N2CCCCC2)cc(OC)c1O`, the Activity (MDA-MB-231 [10]) is reported as “inactive”, the Activity (MDA-MB-231 [11]) is reported as “inactive” and the Activity (MDA-MB-231 [23]) is reported as “inactive”. The Activity (MDA-MB-231 [24]) was “inactive” and the Activity (MDA-MB-231 [25]) was “inactive”.

`COc1cc(CCC(=O)N2C=CC(=O)CC2)cc(OC)c1OC` was tested, and the Activity (MDA-MB-231 [1]) was “inactive”.
